Laboratory results as given in ChEMBL document CHEMBL1137445, “Bioassay-guided fractionation of pterocarpans from roots of Harpalyce brasiliana Benth” (Bioorg Med Chem, 2007).
In brackets after ≈: the same amount, converted by molar mass.

Experiments:
Lytechinus variegatus [1] = test: Antimitotic activity against Lytechinus variegatus at primary cleavage stage of egg development; assay type: functional, tissue-based
Summary of the method: (§1)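 Eggs were fertilized with diluted sperm in filtered seawater, and fertilization was confirmed by elevation of the vitellin membrane. Compounds were added 5 min after fertilization over a 0.1–100 range. Incubation was at room temperature. Aliquots were fixed in equal-volume 10% formaldehyde at first cleavage, third cleavage and blastula. 100 eggs were scored per concentration for % normal development. IC50 and 95% CI came from nonlinear regression of 3 independent experiments.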

Lytechinus variegatus [2] = test: Antimitotic activity against Lytechinus variegatus at tertiary cleavage stage of egg development; assay type: functional, tissue-based; summary of the method: as §1
Lytechinus variegatus [3] = test: Antimitotic activity against Lytechinus variegatus at blastulae stage of egg development; assay type: functional, tissue-based; settings: Blastula stage; summary of the method: as §1
MDA-MB-435 = test: Cytotoxicity against human MDA-MB-435 cells by MTT assay; assay type: functional, cell-based
Summary of the method: (§2)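 Cell lines were from NCI. Viability was read by MTT reduction to formazan. IC50 and 95% confidence interval came from nonlinear regression of three independent experiments.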

HL-60 = test: Cytotoxicity against human HL60 cells by MTT assay; assay type: functional, cell-based; summary of the method: as §2
HCT-8 (human) = test: Cytotoxicity against human HCT-8 cells by MTT assay

IC50 (Lytechinus variegatus [1]) [µg/mL] | IC50 (Lytechinus variegatus [2]) [µg/mL] | IC50 (Lytechinus variegatus [3]) [µg/mL] | Structure (SMILES) | IC50 (MDA-MB-435) [µg/mL] | IC50 (HL-60) [µg/mL] | IC50 (HCT-8 (human)) [µg/mL]
15.2 (≈ 43.1 µM) | 4.8 (≈ 13.6 µM) | 3.3 (≈ 9.36 µM) | CC(C)=CCc1c(O)ccc2c1OCC1c3cc4c(cc3OC21)OCO4 (stereo unspecified) | 4.9 (≈ 13.9 µM) | 3.1 (≈ 8.8 µM) | 8.5 (≈ 24.1 µM)
1.5 (≈ 4.07 µM) | 0.52 (≈ 1.41 µM) | 0.43 (≈ 1.17 µM) | C/C(=C\Cc1c(O)ccc2c1OCC1c3cc4c(cc3OC21)OCO4)CO (stereo unspecified) | > 25 | 16.2 (≈ 44 µM) | 8.8 (≈ 23.9 µM)
5.18 (≈ 14 µM) | 2.1 (≈ 5.67 µM) | 1.7 (≈ 4.59 µM) | CC(CO)CCc1cc2c(cc1O)OCC1c3cc4c(cc3OC21)OCO4 (stereo unspecified) | 16.9 (≈ 45.6 µM) | > 25 | 10.8 (≈ 29.2 µM)
6.28 (≈ 11.6 µM) | 0.34 (≈ 0.626 µM) | 0.54 (≈ 0.994 µM) | COc1cccc2c1C(=O)c1c(O)c3c(c(O)c1C2=O)C[C@@](O)(C(=O)CO)C[C@@H]3O[C@H]1C[C@H](N)[C@H](O)[C@H](C)O1 [DOXORUBICIN] | […] | 0.02 (≈ 0.0368 µM) | 0.01 (≈ 0.0184 µM)
1.1 (≈ 3.14 µM) | 0.4 (≈ 1.14 µM) | 0.2 (≈ 0.571 µM) | CC1(C)C=Cc2c(ccc3c2OCC2c4cc5c(cc4OC32)OCO5)O1 (stereo unspecified) [LEIOCARPIN] | 13.7 (≈ 39.1 µM) | 5.5 (≈ 15.7 µM) | 6.9 (≈ 19.7 µM)
6.5 (≈ 22.9 µM) | 4.3 (≈ 15.1 µM) | 4.6 (≈ 16.2 µM) | Oc1ccc2c(c1)OC[C@H]1c3cc4c(cc3O[C@@H]21)OCO4 [MAACKIAIN] | 11.5 (≈ 40.5 µM) | 17.9 (≈ 63 µM) | > 25
